Results: ChEMBL document CHEMBL1275449, “Potent in vitro antifungal activities of naturally occurring acetylenic acids” (Antimicrob Agents Chemother, 2008)
pIC50: −log10 of the molar value. ≈ marks a conversion by molar mass, not a printed value. Calls of active or inactive are those of the source. No cut-off for these calls is given here.

Key:
Candida albicans [1] = test: Antifungal activity against Candida albicans ATCC 90028 at 68.3 uM after 48 hrs by CLSI method; assay type: functional, organism-based
Method in brief: (§1)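 Candida inocula came from 24–72-h SD agar colonies suspended in saline. They were diluted by OD630 standard curve into RPMI 1640 (0.2% dextrose, 0.03% glutamine, 0.165 M MOPS, pH 7.0) to 1.5 × 10³ CFU/ml. Compounds were run as 11 twofold dilutions in 20% DMSO-saline, in duplicate, at 35°C for 48 h, with OD530 read before and after. Percent growth at the top concentration, IC50, MIC, and MFC (SD agar plating) were derived.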

Candida albicans [2] = test: Antifungal activity against Candida albicans ATCC 200955 at 68.3 uM after 48 hrs by CLSI method; assay type: functional, organism-based; method in brief: as §1
Candida albicans [3] = test: Antifungal activity against Fluconazole resistant Candida albicans isolate 1 at 68.3 uM after 48 hrs by CLSI method; assay type: functional, organism-based
Method in brief: (§2)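 Candida in CLSI broth microdilution. Saline colony suspension set to 1.5 × 10³ CFU/ml (final) in MOPS-buffered RPMI 1640, pH 7.0. Test agent given as twofold serial dilutions in 20% DMSO-saline, duplicate wells. 35°C for 48 h. Growth read as OD530 before and after incubation. Percent inhibition scored at the highest test concentration.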

Candida albicans [4] = test: Antifungal activity against Fluconazole resistant Candida albicans isolate 17 at 68.3 uM after 48 hrs by CLSI method; assay type: functional, organism-based; method in brief: as §2
Nakaseomyces glabratus = test: Antifungal activity against Candida glabrata ATCC 90030 at 68.3 uM after 48 hrs by CLSI method; assay type: functional, organism-based; method in brief: as §1
Pichia kudriavzevii [5] = test: Antifungal activity against Candida krusei ATCC 6258 at 68.3 uM after 48 hrs by CLSI method; assay type: functional, organism-based
Method in brief: (§3)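 Yeast suspensions made from 3-5 colonies off 24-72 h SD agar plates in saline. They were diluted by OD630 standard curve in RPMI 1640 (0.2% dextrose, 0.03% glutamine, 0.165 M MOPS, pH 7.0) to 1.5 × 10³ CFU/ml. Twofold dilutions (11 concentrations, 20% DMSO-saline) run in duplicate. OD530 read before and after 35°C, 48 h. Line values are top test concentrations; no-growth endpoints give MIC/MFC.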

Trichophyton rubrum [6] = test: Antifungal activity against Trichophyton rubrum ATCC 10218 by CLSI method; assay type: functional, organism-based
Method in brief: (§4)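 Growth scraped from 1- to 6-week-old potato dextrose slants and filtered through Miracloth. Diluted in 5% Alamar blue-RPMI 1640 (MOPS pH 7.0) to 2.7 × 10⁴ CFU/ml. Eleven twofold dilutions in duplicate. Fluorescence at 544 nm excitation/590 nm emission read before and after 35°C, 5 days. IC50 fitted from percent growth. MIC taken as no detectable growth; MFC from clear or blue wells plated on PD agar.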

Candida parapsilosis [7] = test: Antifungal activity against Candida parapsilosis ATCC 22019 at 68.3 uM after 48 hrs by CLSI method; assay type: functional, organism-based; method in brief: as §3
Trichophyton rubrum [8] = test: Antifungal activity against Trichophyton rubrum ATCC MYA-4438 by CLSI method; assay type: functional, organism-based; method in brief: as §4
[9] = test system: Trichophyton mentagrophytes; test: Antifungal activity against Trichophyton mentagrophytes ATCC 9533 by CLSI method; assay type: functional, organism-based; method in brief: as §4
Candida tropicalis [10] = test: Antifungal activity against Candida tropicalis ATCC 750 at 68.3 uM after 48 hrs by CLSI method; assay type: functional, organism-based; method in brief: as §3
[11] = test system: Trichophyton mentagrophytes; test: Antifungal activity against Trichophyton mentagrophytes ATCC MYA-4439 by CLSI method; assay type: functional, organism-based; method in brief: as §4
Cryptococcus neoformans [12] = test: Antifungal activity against Cryptococcus neoformans ATCC 66031 after 72 hrs by CLSI method; assay type: functional, organism-based; details: ATCC 66031, 72 h
Method in brief: (§5)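 SD broth replaced RPMI because growth in RPMI was poor; other CLSI conditions were kept. Inoculum was 1.5 × 10³ CFU/ml from colonies on SD agar, checked by plating. Twofold serial dilutions (11 concentrations) in 20% DMSO-saline were tested in duplicate. OD530 was read before and after incubation at 35°C for 72 h. Percent growth gave IC50; the MIC is the lowest concentration with no detectable growth.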

Cryptococcus neoformans [13] = test: Antifungal activity against Cryptococcus neoformans ATCC 90113 after 72 hrs by CLSI method; assay type: functional, organism-based; details: ATCC 90113, 72 h; method in brief: as §5
Candida tropicalis [14] = test: Antifungal activity against Candida tropicalis ATCC 750 after 48 hrs by CLSI method; assay type: functional, organism-based; details: ATCC 750, 48 h; method in brief: as §3
Candida parapsilosis [15] = test: Antifungal activity against Candida parapsilosis ATCC 22019 after 48 hrs by CLSI method; assay type: functional, organism-based; details: Lodderomyces parapsilosis, ATCC 22019, 48 h; method in brief: as §3
Pichia kudriavzevii [16] = test: Antifungal activity against Candida krusei ATCC 6258 after 48 hrs by CLSI method; assay type: functional, organism-based; details: ATCC 6258, 48 h; method in brief: as §1
Candida albicans [17] = test: Antifungal activity against Fluconazole resistant Candida albicans clinical isolate 17 after 48 hrs by CLSI method; assay type: functional, organism-based
Method in brief: (§6)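 CLSI broth microdilution. Colonies from 24–72 h SD agar suspended in saline and sized by OD630 standard curve. Inoculum 1.5 × 10³ CFU/ml (final) in RPMI 1640 (0.2% dextrose, 0.03% glutamine, 0.165 M MOPS, pH 7.0). Twofold dilutions (11 levels) from 20% DMSO-saline, in duplicate. 35°C for 48 h, OD530 read before and after. IC50 fitted from % growth. MIC: no detectable growth. MFC: subculture onto SD agar.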

Aspergillus fumigatus [18] = test: Antifungal activity against Aspergillus fumigatus ATCC 204305 at 68.3 uM after 48 hrs by CLSI method; assay type: functional, organism-based
Candida albicans [19] = test: Antifungal activity against Fluconazole resistant Candida albicans clinical isolate 1 after 48 hrs by CLSI method; assay type: functional, organism-based; method in brief: as §6
Aspergillus fumigatus [20] = test: Antifungal activity against Aspergillus fumigatus ATCC 90906 at 68.3 uM after 48 hrs by CLSI method; assay type: functional, organism-based
Candida albicans [21] = test: Antifungal activity against Candida albicans ATCC 200955 after 48 hrs by CLSI method; assay type: functional, organism-based; details: ATCC 200955, 48 h; method in brief: as §6
Aspergillus niger [22] = test: Antifungal activity against Aspergillus niger ATCC 16404 at 68.3 uM after 48 hrs by CLSI method; assay type: functional, organism-based
Candida albicans [23] = test: Antifungal activity against Candida albicans ATCC 90028 after 48 hrs by CLSI method; assay type: functional, organism-based; details: ATCC 90028, 48 h; method in brief: as §6
Candida albicans [24] = test: Antifungal activity against Candida albicans ATCC 32354 after 48 hrs by CLSI method; assay type: functional, organism-based; details: ATCC 32354, 48 h; method in brief: as §6
Trichophyton rubrum [25] = test: Antifungal activity against Trichophyton rubrum ATCC MYA-4438 at 68.3 uM after 5 days by CLSI method; assay type: functional, organism-based
Candida albicans [26] = test: Antifungal activity against Candida albicans ATCC 14053 after 48 hrs by CLSI method; assay type: functional, organism-based; details: ATCC 14053, 48 h; method in brief: as §6
Candida albicans [27] = test: Antifungal activity against Candida albicans ATCC 60193 after 48 hrs by CLSI method; assay type: functional, organism-based; details: ATCC 60193, 48 h; method in brief: as §6
Candida albicans [28] = test: Antifungal activity against Candida albicans ATCC 14053 at 68.3 uM after 48 hrs by CLSI method; assay type: functional, organism-based
Candida albicans [29] = test: Antifungal activity against Candida albicans ATCC 60193 at 68.3 uM after 48 hrs by CLSI method; assay type: functional, organism-based; method in brief: as §1
Candida albicans [30] = test: Antifungal activity against Candida albicans ATCC 32354 at 68.3 uM after 48 hrs by CLSI method; assay type: functional, organism-based; method in brief: as §1
Aspergillus niger [31] = test: Antifungal activity against Aspergillus niger ATCC 16404 after 48 h by CLSI method; details: ATCC 16404, 48 h
Aspergillus flavus = test: Antifungal activity against Aspergillus flavus ATCC 204304 after 48 h by CLSI method; details: ATCC 204304, 48 h
Aspergillus fumigatus [32] = test: Antifungal activity against Aspergillus fumigatus ATCC 90906 after 48 h by CLSI method; details: ATCC 90906, 48 h
Aspergillus fumigatus [33] = test: Antifungal activity against Aspergillus fumigatus ATCC 204305 after 48 h by CLSI method; details: ATCC 204305, 48 h

Q: `CN(C/C=C/C#CC(C)(C)C)Cc1cccc2ccccc12` [TERBINAFINE] was tested. Which Activity (Candida albicans [1]) did it give?
A: inactive

Q: What about the Activity (Candida albicans [2]) of the same compound?
A: inactive

Q: What about the Activity (Candida albicans [3]) of the same compound?
A: inactive

Q: What about the Activity (Candida albicans [4]) of the same compound?
A: inactive

Q: And the Activity (Nakaseomyces glabratus)?
A: inactive

Q: And the Activity (Pichia kudriavzevii [5])?
A: inactive

Q: And the pIC50 (Trichophyton rubrum [6])?
A: > 7.70

Q: What about the MFC (Trichophyton rubrum [6]) of the same compound?
A: 0.13 µM (≈ 0.0379 µg/mL)

Q: And the MIC (Trichophyton rubrum [6])?
A: 0.1 µM (≈ 0.0291 µg/mL)

Q: And the Activity (Candida parapsilosis [7])?
A: inactive

Q: What about the pIC50 (Trichophyton rubrum [8]) of the same compound?
A: 5.38

Q: What about the MIC (Trichophyton rubrum [8]) of the same compound?
A: 21.4 µM (≈ 6.24 µg/mL)

Q: What about the pIC50 [9] of the same compound?
A: > 7.70

Q: What about the MFC [9] of the same compound?
A: 0.27 µM (≈ 0.0787 µg/mL)

Q: What about the MIC [9] of the same compound?
A: 0.05 µM (≈ 0.0146 µg/mL)

Q: What about the Activity (Candida tropicalis [10]) of the same compound?
A: inactive

Q: And the pIC50 [11]?
A: > 7.70

Q: And the MFC [11]?
A: 0.27 µM (≈ 0.0787 µg/mL)

Q: What about the MIC [11] of the same compound?
A: 0.17 µM (≈ 0.0495 µg/mL)

Q: What about the pIC50 (Cryptococcus neoformans [12]) of the same compound?
A: 6.40

Q: And the MFC (Cryptococcus neoformans [12])?
A: 8.6 µM (≈ 2.51 µg/mL)

Q: What about the MIC (Cryptococcus neoformans [12]) of the same compound?
A: 4.3 µM (≈ 1.25 µg/mL)

Q: And the pIC50 (Cryptococcus neoformans [13])?
A: 6.30

Q: What about the MFC (Cryptococcus neoformans [13]) of the same compound?
A: 1.1 µM (≈ 0.321 µg/mL)

Q: And the MIC (Cryptococcus neoformans [13])?
A: 1.1 µM (≈ 0.321 µg/mL)

Q: What about the pIC50 (Candida tropicalis [14]) of the same compound?
A: 4.34

Q: And the pIC50 (Candida parapsilosis [15])?
A: 6.40

Q: What about the MIC (Candida parapsilosis [15]) of the same compound?
A: 42.9 µM (≈ 12.5 µg/mL)

Q: And the pIC50 (Pichia kudriavzevii [16])?
A: < 4.17

Q: And the pIC50 (Candida albicans [17])?
A: < 4.17

Q: What about the Activity (Aspergillus fumigatus [18]) of the same compound?
A: inactive

Q: What about the pIC50 (Candida albicans [19]) of the same compound?
A: 4.95

Q: What about the Activity (Aspergillus fumigatus [20]) of the same compound?
A: inactive

Q: What about the pIC50 (Candida albicans [21]) of the same compound?
A: 5.51

Q: And the MIC (Candida albicans [21])?
A: 51.5 µM (≈ 15 µg/mL)

Q: And the Activity (Aspergillus niger [22])?
A: inactive

Q: And the pIC50 (Candida albicans [23])?
A: 4.97

Q: What about the pIC50 (Candida albicans [24]) of the same compound?
A: 5.59

Q: What about the Activity (Trichophyton rubrum [25]) of the same compound?
A: inactive

Q: What about the pIC50 (Candida albicans [26]) of the same compound?
A: 4.86

Q: And the pIC50 (Candida albicans [27])?
A: 5.28

Q: And the Activity (Candida albicans [28])?
A: inactive

Q: What about the Activity (Candida albicans [29]) of the same compound?
A: inactive

Q: What about the Activity (Candida albicans [30]) of the same compound?
A: inactive

Q: What about the pIC50 (Aspergillus niger [31]) of the same compound?
A: 6.15

Q: And the MIC (Aspergillus niger [31])?
A: 2.1 µM (≈ 0.612 µg/mL)

Q: And the pIC50 (Aspergillus flavus)?
A: 6.52

Q: And the MFC (Aspergillus flavus)?
A: 8.6 µM (≈ 2.51 µg/mL)

Q: What about the MIC (Aspergillus flavus) of the same compound?
A: 2.1 µM (≈ 0.612 µg/mL)

Q: What about the pIC50 (Aspergillus fumigatus [32]) of the same compound?
A: 6.00

Q: What about the MIC (Aspergillus fumigatus [32]) of the same compound?
A: 4.3 µM (≈ 1.25 µg/mL)

Q: And the pIC50 (Aspergillus fumigatus [33])?
A: 5.96

Q: What about the MIC (Aspergillus fumigatus [33]) of the same compound?
A: 4.3 µM (≈ 1.25 µg/mL)
